Target: T1, Gonadotropin-releasing hormone receptor (Homo sapiens, UniProt P30968)
T1 sequence (P30968 whole entry): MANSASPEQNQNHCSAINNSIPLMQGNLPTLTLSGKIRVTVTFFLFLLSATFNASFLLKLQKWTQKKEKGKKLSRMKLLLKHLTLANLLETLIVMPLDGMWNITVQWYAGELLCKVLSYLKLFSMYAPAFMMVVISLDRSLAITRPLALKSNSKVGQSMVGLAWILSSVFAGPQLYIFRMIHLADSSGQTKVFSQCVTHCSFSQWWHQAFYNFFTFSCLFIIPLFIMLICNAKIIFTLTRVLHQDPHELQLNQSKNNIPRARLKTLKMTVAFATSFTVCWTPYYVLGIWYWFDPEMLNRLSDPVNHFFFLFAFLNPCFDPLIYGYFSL
Assay: In vitro inhibition of specific [125I]leuprorelin binding to the cloned human LHRH receptor expressed in chinese hamster ovary cells
Type: cell-based, CHO
Procedure, shortened: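 Membranes from CHO cells expressing the receptor (0.2 mg/mL) incubated with [125I][Tyr5]leuprorelin (0.12–0.15 nM) and varied test compound, 60 min at 25 °C, Tris 25 mM/EDTA/0.1% BSA/protease inhibitors buffer, pH 7.5. Stopped with ice-cold buffer, filtered on PEI-coated glass fibre, radioactivity counted. Nonspecific binding with […] unlabeled leuprorelin; IC50 from pseudo-Hill fit.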

| SMILES | IC50 [nM] |
| --- | --- |
| CONC(=O)Nc1ccc(-c2nc3n(Cc4c(F)cccc4F)cc(C(=O)OC(C)C)c(=O)n3c2CN(C)Cc2ccccc2)cc1 | 0.4 |
| CCOC(=O)c1cn(Cc2c(F)cccc2F)c2nc(-c3ccc(NC(=O)NOC)cc3)c(CN(C)Cc3ccccc3)n2c1=O | 0.7 |
| CCOC(=O)c1cn(Cc2c(F)cccc2F)c2nc(-c3ccc(NC(=O)c4ccccc4)cc3)c(CN(C)Cc3ccccc3)n2c1=O | 20 |
| CCOC(=O)c1cn(Cc2c(F)cccc2F)c2nc(-c3ccc(NC(=O)CC)cc3)c(CN(C)Cc3ccccc3)n2c1=O | 10 |
| CCNC(=O)Nc1ccc(-c2nc3n(Cc4c(F)cccc4F)cc(C(=O)OC(C)C)c(=O)n3c2CN(C)Cc2ccccc2)cc1 | 0.3 |
| CCOC(=O)c1cn(Cc2c(F)cccc2F)c2nc(-c3ccc(NC(=O)c4ccoc4)cc3)c(CN(C)Cc3ccccc3)n2c1=O | 3 |
| CCOC(=O)c1cn(Cc2c(F)cccc2F)c2nc(-c3ccc(NC(=O)C(C)C)cc3)c(CN(C)Cc3ccccc3)n2c1=O | 30 |
| CCOC(=O)c1cn(Cc2c(F)cccc2F)c2nc(-c3ccc(NC(=O)C4CC4)cc3)c(CN(C)Cc3ccccc3)n2c1=O | 5 |
| CCOC(=O)c1cn(Cc2c(F)cccc2F)c2nc(-c3ccc(NC(=O)c4ccsc4)cc3)c(CN(C)Cc3ccccc3)n2c1=O | 7 |
| C=CC(=O)Nc1ccc(-c2nc3n(Cc4c(F)cccc4F)cc(C(=O)OCC)c(=O)n3c2CN(C)Cc2ccccc2)cc1 | 3 |
